Assay results published in ChEMBL document CHEMBL4689842, “EUbOPEN Chemogenomics Library wave 1” (2021).

Key:
U2OS [1] = assay: Incucyte cell viability with U2OS; format: toxicity, cell-based; conditions: human, 10 µM, compound concentration 10 uM; note: filed as whole numbers so only -1 and 0 and 1 occur
U2OS [2] = assay: Multiplex assay against U2OS; format: toxicity, cell-based; conditions: human
Method in brief: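 Tubulin, mitochondrial-mass and membrane-permeability phenotypes are per cents of healthy-nucleus cells. Cells were gated by CellPathfinder machine learning into Hoechst high-intensity objects or normal cells, normal cells into healthy, pyknosed or fragmented nuclei, and pyknosed cells into mitotic or apoptotic. Before that, live cells stained at seeding with Hoechst33342, BioTracker Green Microtubule Cytoskeleton Dye, MitoTracker Red and Annexin V Alexa Fluor 680 were imaged on a CQ1 microscope at 37°C and 5% CO2 after compound addition.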

[3] = 12 h, 1 µM, compound concentration 1 uM, replicate 1
[4] = 12 h, 1 µM, compound concentration 1 uM, replicate 2
[5] = 12 h, 10 µM, compound concentration 10 uM, replicate 1
[6] = 12 h, 10 µM, compound concentration 10 uM, replicate 2
[7] = 24 h, 1 µM, compound concentration 1 uM, replicate 1
[8] = 24 h, 1 µM, compound concentration 1 uM, replicate 2

CC(C)c1cc(Nc2nc(N3CCC[C@H](N)C3)ncc2C(N)=O)cc(C(C)C)n1
Growth Rate (U2OS [1]; 0 h, replicate number 1, timepoint 0 hours): 1
Growth Rate (U2OS [1]; 0 h, replicate number 2, timepoint 0 hours): 0
Growth Rate (U2OS [1]; 6 h, replicate number 1, timepoint 6 hours): 0
Growth Rate (U2OS [1]; 6 h, replicate number 2, timepoint 6 hours): 1
Growth Rate (U2OS [1]; 12 h, replicate number 1, timepoint 12 hours): 0
Growth Rate (U2OS [1]; 18 h, replicate number 1, timepoint 18 hours): 0
Growth Rate (U2OS [1]; 24 h, replicate number 1, timepoint 24 hours): 0
Population Apoptotic (%) (U2OS [2]; [3]): 51%
Population Fragmented Nuclei (%) (U2OS [2]; [3]): 8%
Population Healthy Nuclei (%) (U2OS [2]; [3]): 67%
Population Hoechst High Intensity Objects (%) (U2OS [2]; [3]): 5%
Population Membrane Permeable-Phenotype (%) (U2OS [2]; [3]): 22%
Population Mitochondria Different-Phenotype (%) (U2OS [2]; [3]): 89%
Population Mitotic Cells (%) (U2OS [2]; [3]): 48%
Population Normal (%) (U2OS [2]; [3]): 94%
Population Pyknosed Nuclei (%) (U2OS [2]; [3]): 23%
Population Tubulin-Different-Phenotype (%) (U2OS [2]; [3]): 100%
Total Cell Count (U2OS [2]; [3]): 201
Population Apoptotic (%) (U2OS [2]; [4]): 44%
Population Fragmented Nuclei (%) (U2OS [2]; [4]): 12%
Population Healthy Nuclei (%) (U2OS [2]; [4]): 75%
Population Hoechst High Intensity Objects (%) (U2OS [2]; [4]): 9%
Population Membrane Permeable-Phenotype (%) (U2OS [2]; [4]): 16%
Population Mitochondria Different-Phenotype (%) (U2OS [2]; [4]): 92%
Population Mitotic Cells (%) (U2OS [2]; [4]): 55%
Population Normal (%) (U2OS [2]; [4]): 90%
Population Pyknosed Nuclei (%) (U2OS [2]; [4]): 12%
Population Tubulin-Different-Phenotype (%) (U2OS [2]; [4]): 96%
Total Cell Count (U2OS [2]; [4]): 82
Population Apoptotic (%) (U2OS [2]; [5]): 64%
Population Fragmented Nuclei (%) (U2OS [2]; [5]): 23%
Population Healthy Nuclei (%) (U2OS [2]; [5]): 39%
Population Hoechst High Intensity Objects (%) (U2OS [2]; [5]): 4%
Population Membrane Permeable-Phenotype (%) (U2OS [2]; [5]): 88%
Population Mitochondria Different-Phenotype (%) (U2OS [2]; [5]): 98%
Population Mitotic Cells (%) (U2OS [2]; [5]): 35%
Population Normal (%) (U2OS [2]; [5]): 95%
Population Pyknosed Nuclei (%) (U2OS [2]; [5]): 37%
Total Cell Count (U2OS [2]; [5]): 161
Population Apoptotic (%) (U2OS [2]; [6]): 65%
Population Fragmented Nuclei (%) (U2OS [2]; [6]): 19%
Population Healthy Nuclei (%) (U2OS [2]; [6]): 31%
Population Hoechst High Intensity Objects (%) (U2OS [2]; [6]): 14%
Population Membrane Permeable-Phenotype (%) (U2OS [2]; [6]): 100%
Population Mitochondria Different-Phenotype (%) (U2OS [2]; [6]): 93%
Population Mitotic Cells (%) (U2OS [2]; [6]): 34%
Population Normal (%) (U2OS [2]; [6]): 85%
Population Pyknosed Nuclei (%) (U2OS [2]; [6]): 48%
Population Tubulin-Different-Phenotype (%) (U2OS [2]; [6]): 100%
Total Cell Count (U2OS [2]; [6]): 55
Population Apoptotic (%) (U2OS [2]; [7]): 57%
Population Fragmented Nuclei (%) (U2OS [2]; [7]): 9%
Population Healthy Nuclei (%) (U2OS [2]; [7]): 61%
Population Hoechst High Intensity Objects (%) (U2OS [2]; [7]): 6%
Population Membrane Permeable-Phenotype (%) (U2OS [2]; [7]): 22%
Population Mitochondria Different-Phenotype (%) (U2OS [2]; [7]): 90%
Population Mitotic Cells (%) (U2OS [2]; [7]): 42%
Population Normal (%) (U2OS [2]; [7]): 93%
Population Pyknosed Nuclei (%) (U2OS [2]; [7]): 29%
Population Tubulin-Different-Phenotype (%) (U2OS [2]; [7]): 98%
Total Cell Count (U2OS [2]; [7]): 206
Population Apoptotic (%) (U2OS [2]; [8]): 26%
Population Fragmented Nuclei (%) (U2OS [2]; [8]): 10%
Population Healthy Nuclei (%) (U2OS [2]; [8]): 68%
Population Hoechst High Intensity Objects (%) (U2OS [2]; [8]): 5%
Population Membrane Permeable-Phenotype (%) (U2OS [2]; [8]): 30%
Population Mitochondria Different-Phenotype (%) (U2OS [2]; [8]): 96%
